Assay [1] concerns the target T1, Transient receptor potential cation channel subfamily M member 8 (Rattus norvegicus, UniProt Q8R455). Put plainly: Antagonist activity at rat TRMP8 receptor expressed in HEK293 cells assessed as icilin-induced calcium elevation. The class given is functional, cell-based. In outline: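 HEK-293 cells stably expressing rat TRPM8 received compound 5 min before icilin (0.25 µM). Inhibition of the intracellular Ca2+ elevation was measured. IC50 given as mean ± SEM of N = 3.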

The target of assay [2] is T1, Transient receptor potential cation channel subfamily M member 8. Put plainly: Antagonist activity at rat TRMP8 receptor expressed in HEK293 cells assessed as menthol-induced calcium elevation. It is filed as functional, cell-based. In outline:
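Rat TRPM8-transfected HEK-293 cells were pretreated with compound for 5 min, then challenged with menthol (20 µM). Block of the Ca2+ rise gave IC50 (means ± SEM, N = 3).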

The target of assay [3] is T2, Transient receptor potential cation channel subfamily V member 1 (Homo sapiens, UniProt Q8NER1). Put plainly: Agonist activity at human TRPV1 receptor expressed in HEK293 cells assessed as intracellular calcium stimulation relative to inomycin. The class given is functional, cell-based. The gist of the method: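 Ca2+ elevation in HEK-293 cells stably expressing human TRPV1, expressed as percent of the ionomycin ([…]) response. Not measurable if below 10%. Mean ± SEM, N = 3.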
T2 sequence (Q8NER1 whole entry): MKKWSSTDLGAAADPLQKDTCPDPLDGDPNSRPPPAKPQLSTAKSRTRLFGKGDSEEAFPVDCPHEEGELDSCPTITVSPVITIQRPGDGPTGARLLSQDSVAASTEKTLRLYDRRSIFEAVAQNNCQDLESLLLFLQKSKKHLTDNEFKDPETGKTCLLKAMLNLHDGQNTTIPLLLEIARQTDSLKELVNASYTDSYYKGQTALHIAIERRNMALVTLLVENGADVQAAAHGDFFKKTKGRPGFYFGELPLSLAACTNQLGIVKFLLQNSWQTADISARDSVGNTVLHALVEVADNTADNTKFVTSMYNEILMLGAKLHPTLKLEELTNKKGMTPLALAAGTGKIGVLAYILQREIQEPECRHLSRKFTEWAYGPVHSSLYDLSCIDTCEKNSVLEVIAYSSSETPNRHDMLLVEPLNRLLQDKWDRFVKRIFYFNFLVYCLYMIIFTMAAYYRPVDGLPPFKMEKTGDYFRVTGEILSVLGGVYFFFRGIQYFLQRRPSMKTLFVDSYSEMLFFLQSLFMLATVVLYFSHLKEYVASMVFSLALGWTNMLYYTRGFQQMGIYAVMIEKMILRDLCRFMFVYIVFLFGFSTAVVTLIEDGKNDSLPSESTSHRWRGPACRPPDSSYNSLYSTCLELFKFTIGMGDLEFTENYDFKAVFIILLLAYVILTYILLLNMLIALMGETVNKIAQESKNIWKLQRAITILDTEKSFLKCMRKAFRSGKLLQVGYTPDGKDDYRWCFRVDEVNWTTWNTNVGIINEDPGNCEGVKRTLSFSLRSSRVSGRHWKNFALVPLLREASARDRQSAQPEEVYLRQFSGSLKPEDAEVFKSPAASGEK

Assay [4] addresses Transient receptor potential cation channel subfamily A member 1 (Rattus norvegicus, UniProt Q6RI86). Put plainly: Agonist activity at rat TRPA1 receptor expressed in HEK293 cells assessed as intracellular calcium stimulation. It is filed as functional, cell-based. The gist of the method:
(§1)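 Stably transfected HEK-293 lines (human TRPV1 or rat TRPA1) exposed to compound; rise in intracellular Ca2+ recorded. Non-transfected HEK-293 cells served as control. EC50 reported as mean ± SEM, N = 3.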
(In general: A change in cytosolic calcium serves as a functional read-out for many receptors and channels.)

Assay [5] concerns the target Transient receptor potential cation channel subfamily A member 1 (Rattus norvegicus) (UniProt Q6RI86). Put plainly: Agonist activity at rat TRPA1 receptor expressed in HEK293 cells assessed as intracellular calcium stimulation relative to isothiocyanate. The class given is functional, cell-based. In outline: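 Intracellular Ca2+ rise in HEK-293 cells stably transfected with rat TRPA1, given as percent of the response to allyl isothiocyanate (100 µM). Efficacy under 10% scored not measurable. N = 3, mean ± SEM.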

In assay [6] the target is T2, Transient receptor potential cation channel subfamily V member 1. Put plainly: Agonist activity at human TRPV1 receptor expressed in HEK293 cells assessed as intracellular calcium stimulation. The class given is functional, cell-based. The gist of the method: as §1
The subject of the next assay is LNCaP. Put plainly: Induction of apoptosis in human LNCAP cells assessed as caspase 3/7 release at 1 uM. The class given is functional. In outline: (§2)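 Prostate carcinoma cells (LNCaP, high TRPM8; DU-145, negligible TRPM8) were treated at 1 µM. Apoptosis was read as caspase 3/7 release in arbitrary units. Anti-FAS antibody plus camptothecin served as reference. Means ± SD, N = 3 experiments.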

Another assay concerns DU-145. Put plainly: Induction of apoptosis in human DU145 cells assessed as caspase 3/7 release at 1 uM. The class given is functional. In outline: as §2

The record followed here is ChEMBL document CHEMBL1158538, “(-)-Menthylamine derivatives as potent and selective antagonists of transient receptor potential melastatin type-8 (TRPM8) channels” (Bioorg Med Chem Lett, 2010).

T1 sequence (Q8R455 whole entry): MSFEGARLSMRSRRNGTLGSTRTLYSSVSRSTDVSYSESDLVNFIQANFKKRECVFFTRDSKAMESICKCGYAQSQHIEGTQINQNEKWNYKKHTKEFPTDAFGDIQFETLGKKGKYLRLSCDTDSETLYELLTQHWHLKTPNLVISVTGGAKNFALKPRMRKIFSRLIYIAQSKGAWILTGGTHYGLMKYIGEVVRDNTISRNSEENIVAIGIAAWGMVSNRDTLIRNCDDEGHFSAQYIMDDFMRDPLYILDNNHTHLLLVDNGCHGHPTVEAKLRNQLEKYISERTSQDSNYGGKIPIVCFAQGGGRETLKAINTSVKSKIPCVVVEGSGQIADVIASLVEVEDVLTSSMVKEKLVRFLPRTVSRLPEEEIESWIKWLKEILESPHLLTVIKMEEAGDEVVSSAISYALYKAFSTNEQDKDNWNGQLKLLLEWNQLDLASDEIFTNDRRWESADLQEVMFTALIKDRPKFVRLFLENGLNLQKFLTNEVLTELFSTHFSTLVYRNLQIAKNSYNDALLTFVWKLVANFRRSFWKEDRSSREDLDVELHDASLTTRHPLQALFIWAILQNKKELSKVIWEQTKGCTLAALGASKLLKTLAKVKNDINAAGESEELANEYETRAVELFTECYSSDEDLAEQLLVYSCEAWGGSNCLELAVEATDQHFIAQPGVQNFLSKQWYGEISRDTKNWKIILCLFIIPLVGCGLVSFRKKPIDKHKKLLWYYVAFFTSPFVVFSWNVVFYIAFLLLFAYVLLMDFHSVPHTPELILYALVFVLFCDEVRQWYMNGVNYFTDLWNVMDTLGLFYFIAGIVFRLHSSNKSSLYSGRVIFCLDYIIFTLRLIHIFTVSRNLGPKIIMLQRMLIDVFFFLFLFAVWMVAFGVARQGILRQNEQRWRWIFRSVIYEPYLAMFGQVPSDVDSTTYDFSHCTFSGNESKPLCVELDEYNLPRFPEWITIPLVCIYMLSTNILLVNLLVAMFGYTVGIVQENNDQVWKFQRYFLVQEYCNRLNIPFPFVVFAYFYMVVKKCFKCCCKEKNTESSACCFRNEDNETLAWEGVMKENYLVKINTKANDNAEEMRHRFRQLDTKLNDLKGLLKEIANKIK
Sequence of Transient receptor potential cation channel subfamily A member 1 (Q6RI86 whole entry): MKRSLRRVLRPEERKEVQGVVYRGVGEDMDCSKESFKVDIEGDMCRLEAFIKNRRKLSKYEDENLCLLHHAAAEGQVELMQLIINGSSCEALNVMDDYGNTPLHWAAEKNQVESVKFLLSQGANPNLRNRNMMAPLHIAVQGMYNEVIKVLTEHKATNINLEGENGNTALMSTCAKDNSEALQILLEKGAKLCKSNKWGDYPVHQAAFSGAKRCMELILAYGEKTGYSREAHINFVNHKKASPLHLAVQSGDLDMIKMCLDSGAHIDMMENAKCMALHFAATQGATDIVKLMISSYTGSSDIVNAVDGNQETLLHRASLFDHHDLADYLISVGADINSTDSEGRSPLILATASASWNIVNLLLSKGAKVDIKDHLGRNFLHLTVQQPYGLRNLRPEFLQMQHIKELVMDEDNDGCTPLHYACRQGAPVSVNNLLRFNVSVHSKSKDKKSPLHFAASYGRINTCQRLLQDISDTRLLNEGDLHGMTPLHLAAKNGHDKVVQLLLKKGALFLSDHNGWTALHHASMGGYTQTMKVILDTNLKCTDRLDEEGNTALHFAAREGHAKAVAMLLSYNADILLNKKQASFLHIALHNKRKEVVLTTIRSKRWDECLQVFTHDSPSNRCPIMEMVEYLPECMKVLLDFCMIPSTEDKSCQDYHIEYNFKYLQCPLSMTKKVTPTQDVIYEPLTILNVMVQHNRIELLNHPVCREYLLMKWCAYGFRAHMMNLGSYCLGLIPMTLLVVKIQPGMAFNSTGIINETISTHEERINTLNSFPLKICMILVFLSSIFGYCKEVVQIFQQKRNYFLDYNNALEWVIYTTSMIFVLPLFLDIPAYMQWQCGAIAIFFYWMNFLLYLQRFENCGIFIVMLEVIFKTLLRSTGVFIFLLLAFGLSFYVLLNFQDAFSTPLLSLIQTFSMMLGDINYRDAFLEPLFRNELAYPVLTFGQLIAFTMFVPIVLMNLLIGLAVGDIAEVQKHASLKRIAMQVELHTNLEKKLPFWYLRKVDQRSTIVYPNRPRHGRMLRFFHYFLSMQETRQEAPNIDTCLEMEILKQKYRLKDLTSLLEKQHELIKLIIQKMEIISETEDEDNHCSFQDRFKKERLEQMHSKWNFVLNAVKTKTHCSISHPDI
Sequence of Transient receptor potential cation channel subfamily A member 1 (Rattus norvegicus) (Q6RI86 whole entry): as above

Turning to `CC(C)[C@@H]1CC[C@@H](C)C[C@H]1NC(=O)CCCCCCc1ccccc1`, the half-inhibitory concentration (IC50) in assay [1] and in assay [2] was 0.4 µM each time. Further, the Efficacy in assay [3] stood at 8%; in assay [5], 42.8%. In assay [4], the half-maximal effective concentration (EC50) – broadly, the concentration giving half of the maximal effect – was determined as 0.4 µM.
For the compound `CC(C)[C@@H]1CC[C@@H](C)C[C@H]1NC(=O)Oc1cccc(-c2ccccc2)c1`, the IC50 (commonly the midpoint of a concentration-inhibition curve) in assay [1] stood at 1.5 µM; in assay [2] it was 0.05 µM. Also, the EC50 in assay [6] was found to be 7.1 µM; in assay [4] it was 31 µM. Besides, the Efficacy in assay [3] was 50.9%; in assay [5], 282%.
Regarding `Cc1ccc(OC(=O)N[C@@H]2C[C@H](C)CC[C@H]2C(C)C)cc1`, the results for the half-inhibitory concentration (IC50) in assay [1] and in assay [2] were 0.7 µM and 1.1 µM, respectively. In addition, the Efficacy in assay [3] turned out to be 3.4%; in assay [5], 73.9%. Further, in assay [4], the EC50 was determined as 0.7 µM.
`CC(C)[C@@H]1CC[C@@H](C)C[C@H]1NC(=O)c1ccc(C(C)(C)C)cc1`: the 50% inhibitory concentration (IC50) in assay [1] stood at 60.8 µM; in assay [2], 97.6 µM. The figures for the half-maximal effective concentration (EC50) in assay [6] and in assay [4] were 0.25 µM and 4.9 µM, respectively. Moreover, the Efficacy in assay [3] was 27.4%; in assay [5], 138%.
As to `CC(C)[C@@H]1CC[C@@H](C)C[C@H]1NC(=O)Oc1ccc(Cl)cc1`, the IC50 in assay [1] is 4.1 µM; in assay [2], 0.8 µM. Besides, the 50% effective concentration (EC50) in assay [6] is 42.8 µM; in assay [4], 7.1 µM. The Efficacy was 15.1% in assay [3] and 181% in assay [5].
On to `CC(C)[C@@H]1CC[C@@H](C)C[C@H]1NC(=O)c1cccc(Cl)c1`, for which the results for the IC50 in assay [1] and in assay [2] were 2.1 µM and 2.8 µM, respectively. The EC50 in assay [6] amounted to 7.6 µM. For the same compound, the Efficacy in assay [3] is 41.9%; in assay [5], under 10%.
As for `CC(C)[C@@H]1CC[C@@H](C)C[C@H]1NC(=O)Oc1cccc(C(C)(C)C)c1`, the half-maximal inhibitory concentration (IC50) was found to be 3.3 µM in assay [1] and 5.9 µM in assay [2]. Moreover, the figures for the EC50 in assay [6] and in assay [4] were 5.8 µM and 36.7 µM, respectively. Besides, the Efficacy in assay [3] turned out to be 16.3%; in assay [5], 273%.
For `CC(C)[C@@H]1CC[C@@H](C)C[C@H]1NC(=O)CCCCCCCc1ccccc1`, the IC50 was found to be 0.5 µM in assay [1] and 0.4 µM in assay [2]. In addition, the Efficacy amounted to 5.5% in assay [3] and 67% in assay [5]. Besides, the concentration for a half-maximal effect (EC50) in assay [4] was 26.7 µM.
Regarding `Cc1ccc(C(=O)N[C@@H]2C[C@H](C)CC[C@H]2C(C)C)cc1`, the results for the IC50 in assay [1] and in assay [2] were 2.5 µM and 2.2 µM, respectively. Further, the Efficacy in assay [3] was 5.4%; in assay [5], under 10%.
In the case of `CC(C)[C@@H]1CC[C@@H](C)C[C@H]1NC(=O)NCCc1c[nH]c2ccc(O)cc12`, the concentration for half-maximal inhibition (IC50) in assay [1] was found to be 31 µM; in assay [2] it was 15.8 µM. In addition, the EC50 in assay [6] worked out at 52.2 µM. For the same compound, the Efficacy in assay [3] is 12.7%; in assay [5], under 10%.
`CCCCCCCC/C=C\CCCCCCCC(=O)N[C@@H]1C[C@H](C)CC[C@H]1C(C)C`: the values for the IC50 in assay [1] and in assay [2] were over 100 µM and 60.6 µM, respectively. For the same compound, the Efficacy in assay [3] was 4.4%; in assay [5], under 10%.
Regarding `CC(C)[C@@H]1CC[C@@H](C)C[C@H]1NC(=O)Oc1cccc(C(F)(F)F)c1`, the results for the IC50 in assay [1] and in assay [2] were 0.6 µM and 0.3 µM, respectively. For the same compound, the Efficacy came to 7.4% in assay [3] and 220% in assay [5]. For the same compound, in assay [4], the half-maximal effective concentration (EC50) amounted to 13.8 µM.
In the case of `CC(C)[C@@H]1CC[C@@H](C)C[C@H]1NC(=O)c1ccc(-c2ccccc2)cc1`, the half-maximal inhibitory concentration (IC50) in assay [1] came to 0.05 µM; in assay [2], 0.02 µM. Besides, the Efficacy in assay [3] amounted to 7.8%; in assay [5], 34.7%. In addition, the concentration for a half-maximal effect (EC50) in assay [4] turned out to be 4.1 µM. For the same compound, the values for the Activity with LNCaP and in the assay on DU-145 were 58576 a.u and 9770 a.u, respectively.
On to `CC(C)[C@@H]1CC[C@@H](C)C[C@H]1NC(=O)Oc1ccc(-c2ccccc2)cc1`, for which the results for the IC50 in assay [1] and in assay [2] were 7.4 µM and 0.7 µM, respectively. The Efficacy in assay [3] worked out at 4.4%; in assay [5], 87.2%. The concentration giving a half-maximal response (EC50) in assay [4] is 6.7 µM.
`CC(C)[C@@H]1CC[C@@H](C)C[C@H]1NC(=O)Oc1cccc(Cl)c1`: the values for the concentration for half-maximal inhibition (IC50) in assay [1] and in assay [2] were 0.5 µM and 1.5 µM, respectively. The concentration for a half-maximal effect (EC50) in assay [6] worked out at 19.2 µM; in assay [4], 30 µM. Also, the Efficacy worked out at 22.6% in assay [3] and 309% in assay [5].
Take `CC(C)[C@@H]1CC[C@@H](C)C[C@H]1NC(=O)Oc1ccc(C(F)(F)F)cc1`: the figures for the concentration for half-maximal inhibition (IC50) in assay [1] and in assay [2] were 0.7 µM and 0.2 µM, respectively. Besides, the Efficacy came to 3.3% in assay [3] and 88.9% in assay [5]. In assay [4], the half-maximal effective concentration (EC50) is 3 µM.
With `CC(C)[C@@H]1CC[C@@H](C)C[C@H]1NC(=O)NC12CC3CC(CC(C3)C1)C2`, the half-inhibitory concentration (IC50) in assay [1] and in assay [2] was over 100 µM throughout. Further, the EC50 was 1 µM in assay [6] and 11.2 µM in assay [4]. For the same compound, the Efficacy was found to be 24.4% in assay [3] and 159% in assay [5].
For the compound `CC(C)[C@@H]1CC[C@@H](C)C[C@H]1NC(=O)Oc1ccc(C(C)(C)C)cc1`, the half-inhibitory concentration (IC50) in assay [1] worked out at 0.08 µM; in assay [2] it was 0.1 µM. For the same compound, the concentration giving a half-maximal response (EC50) was 18.3 µM in assay [6] and 11.7 µM in assay [4]. Moreover, the Efficacy in assay [3] turned out to be 23.8%; in assay [5], 76%.
As for `CC(C)[C@@H]1CC[C@@H](C)C[C@H]1NC(=O)c1ccc(Cl)cc1`, the concentration for half-maximal inhibition (IC50) in assay [1] was 1.6 µM; in assay [2] it was 0.7 µM. The EC50 was 4.1 µM in assay [6] and 40.2 µM in assay [4]. Moreover, the values for the Efficacy in assay [3] and in assay [5] were 53.8% and 223%, respectively.
As to `COc1ccc(OC(=O)N[C@@H]2C[C@H](C)CC[C@H]2C(C)C)cc1`, the half-inhibitory concentration (IC50) stood at 2.6 µM in assay [1] and 2.2 µM in assay [2]. Also, the concentration for a half-maximal effect (EC50) came to 53.8 µM in assay [6] and 3.2 µM in assay [4]. Further, the Efficacy in assay [3] is 46.6%; in assay [5] it was 135%.
Turning to `COc1cc(CNC(=O)N[C@@H]2C[C@H](C)CC[C@H]2C(C)C)ccc1O`, the IC50 in assay [1] was determined as 19.8 µM; in assay [2], 30.5 µM. In addition, the EC50 in assay [6] came to 0.23 µM. The figures for the Efficacy in assay [3] and in assay [5] were 63.2% and under 10%, respectively.
On to `COc1ccc(C(=O)N[C@@H]2C[C@H](C)CC[C@H]2C(C)C)cc1`, for which the IC50 in assay [1] came out at 9.6 µM; in assay [2], 12.8 µM. In addition, the Efficacy in assay [3] was 9.6%; in assay [5], under 10%.
